These results are taken from ChEMBL document CHEMBL1145627, “E-ring-modified 7-oxyiminomethyl camptothecins: Synthesis and preliminary in vitro and in vivo biological evaluation” (Bioorg Med Chem Lett, 2008).

The test system of data set [1] is PANC-1. The data set can be described thus: Antitumor activity against human Panc1 cells xenografted athymic mouse assessed as inhibition of tumor volume at 14 mg/kg, po administered in q4dx4 schedule. The class given is functional. An outline of the steps: (§1)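 Human tumor xenografts (CoBa colon, MKN-28 gastric, Panc-1 pancreatic) grown subcutaneously in mice. Drug given orally on an intermittent q4dx4 schedule. Read-out is % tumor volume inhibition in treated versus control mice. Complete responses were scored as tumor disappearance lasting at least ten days.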
Background: A xenograft is tissue or cells of one species grown in another, often human tumour cells in immunodeficient mice.

In data set [2] the test system is Mus musculus. In words: Toxicity in human Panc1 cells xenografted athymic mouse assessed as survival at 14 mg/kg, po administered in q4dx4 schedule. Type of data set: organism-based, PANC-1. Also on record: dose 14 mg/kg, route oral. The settings on record: in vivo. Put shortly:
(§2)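 Mice carried subcutaneous human tumor xenografts (CoBa, MKN-28 or Panc-1). They were dosed orally on an intermittent q4dx4 schedule, which was also used to set the maximum tolerated dose. Toxicity was scored as lethal toxicity, given as dead/treated mice. Drug-induced % body weight loss was also recorded.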

A short description of data set [3]: Antitumor activity against human CoBa cells xenografted athymic mouse assessed as inhibition of tumor volume at 15 mg/kg, po administered in q4dx4 schedule. The class given is functional. Put shortly:
as §1

In data set [4] the test system is NCI-H460. In words: Antiproliferative activity against human H460 cells after 1 hr of drug exposure measured after 72 hrs. The class given is functional, cell-based. An outline of the steps: (§3)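 Growth inhibition after 1-h drug exposure; IC50 is the concentration giving 50% reduction of cell growth versus untreated controls. Values are means ± SD from at least three experiments.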

Data set [5] has as its system MKN-28. In words: Antitumor activity against human MKN28 cells xenografted athymic mouse assessed as inhibition of tumor volume at 12 mg/kg, po administered in q4dx4 schedule. The class given is functional. Put shortly: (§4)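 Oral dosing on an intermittent q4dx4 schedule in mice bearing MKN-28 gastric carcinoma xenografts. Tumor volume inhibition % is relative to controls. Body weight loss % is the loss induced by drug treatment.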

The test system of data set [6] is MKN-28. The data set can be described thus: Antitumor activity against human MKN28 cells xenografted athymic mouse assessed as inhibition of tumor volume at 6 mg/kg, po administered in q4dx4 schedule. The class given is functional. An outline of the steps:
as §4

The subject of data set [7] is Mus musculus. The data set can be described thus: Toxicity in human CoBa cells xenografted athymic mouse assessed as loss of body weight at 15 mg/kg, po administered in q4dx4 schedule. Type of data set: organism-based. Set-up: dose 15 mg/kg, route oral. The following applies: in vivo. An outline of the steps:
(§5)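 Mice bearing subcutaneous CoBa colon carcinoma were treated on a q4dx4 schedule, orally or, for CPT11, at 50 mg/kg. Body weight loss % is the loss induced by drug treatment.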

The test system of data set [8] is HT-29. In words: Antiproliferative activity against human HT29 cells after 1 hr of drug exposure measured after 72 hrs. The class given is functional, cell-based. An outline of the steps: as §3
Data set [9] is described as follows: Toxicity in po dosed human MKN28 cells xenografted athymic mouse administered in q4dx4 schedule. The class given is organism-based, MKN-28. The following applies: in vivo.
For data set [10], the system named is Mus musculus. In words: Toxicity in human MKN28 cells xenografted athymic mouse assessed as survival at 3 mg/kg, po administered in q4dx4 schedule. Type of data set: organism-based, MKN-28. Set-up: dose 3 mg/kg, route oral. The settings on record: in vivo. An outline of the steps:
as §2

Data set [11] deals with Mus musculus. The data set can be described thus: Toxicity in human CoBa cells xenografted athymic mouse assessed as loss of body weight at 20 mg/kg, po administered in q4dx4 schedule. Type of data set: organism-based. Also on record: dose 20 mg/kg, route oral. The settings on record: in vivo. An outline of the steps:
as §5

The subject of data set [12] is Mus musculus. In words: Toxicity in human MKN28 cells xenografted athymic mouse assessed as loss of body weight at 3 mg/kg, po administered in q4dx4 schedule. Type of data set: organism-based, MKN-28. Set-up: dose 3 mg/kg, route oral. The following applies: in vivo. An outline of the steps:
as §4

The test system of data set [13] is Mus musculus. The data set can be described thus: Toxicity in human Panc1 cells xenografted athymic mouse assessed as loss of body weight at 15 mg/kg, po administered in q4dx4 schedule. Type of data set: organism-based, PANC-1. Set-up: dose 15 mg/kg, route oral. The following applies: in vivo.
The test system of data set [14] is HT-29. In words: Resistant index, ratio of IC50 for BCRP overexpressing mitoxantrone-resistant human HT29 cells to IC50 for human HT29 cells. Type of data set: functional. An outline of the steps: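 Resistance index in HT29/mit, the BCRP-overexpressing subline. IC50 values come from the 1-h exposure growth inhibition assay, as 50% growth reduction versus untreated controls.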

Data set [15] has as its system Mus musculus. The data set can be described thus: Toxicity in human MKN28 cells xenografted athymic mouse assessed as survival at 12 mg/kg, po administered in q4dx4 schedule. The class given is organism-based, MKN-28. Set-up: dose 12 mg/kg, route oral. The following applies: in vivo. An outline of the steps:
as §2

The subject of data set [16] is MKN-28. The data set can be described thus: Antitumor activity against human MKN28 cells xenografted athymic mouse assessed as inhibition of tumor volume at 3 mg/kg, po administered in q4dx4 schedule. Type of data set: functional. An outline of the steps: as §4
Data set [17] concerns Mus musculus. In words: Toxicity in human MKN28 cells xenografted athymic mouse assessed as loss of body weight at 12 mg/kg, po administered in q4dx4 schedule. Also on record: dose 12 mg/kg, route oral. The settings on record: in vivo. The class given is organism-based, MKN-28. Put shortly: as §4
Data set [18] has as its system Mus musculus. In words: Toxicity in human MKN28 cells xenografted athymic mouse assessed as survival at 6 mg/kg, po administered in q4dx4 schedule. Type of data set: organism-based, MKN-28. Set-up: dose 6 mg/kg, route oral. The following applies: in vivo. An outline of the steps:
as §2

Data set [19] concerns Mus musculus. The data set can be described thus: Toxicity in human Panc1 cells xenografted athymic mouse assessed as loss of body weight at 14 mg/kg, po administered in q4dx4 schedule. Type of data set: organism-based, PANC-1. Also on record: dose 14 mg/kg, route oral. The settings on record: in vivo.
For data set [20], the system named is HT-29. In words: Antiproliferative activity against BCRP overexpressing mitoxantrone-resistant human HT29 cells after 1 hr of drug exposure measured after 72 hrs. Type of data set: functional, cell-based. Put shortly: as §3
For data set [21], the system named is Mus musculus. The data set can be described thus: Toxicity in human MKN28 cells xenografted athymic mouse assessed as loss of body weight at 6 mg/kg, po administered in q4dx4 schedule. Also on record: dose 6 mg/kg, route oral. The class given is organism-based, MKN-28. The settings on record: in vivo. An outline of the steps: as §4
Data set [22] relates to PANC-1. The data set can be described thus: Antitumor activity against human Panc1 cells xenografted athymic mouse assessed as inhibition of tumor volume at 15 mg/kg, po administered in q4dx4 schedule. The class given is functional. Put shortly: as §1
Data set [23] concerns Mus musculus. In words: Toxicity in human CoBa cells xenografted athymic mouse assessed as survival at 15 mg/kg, po administered in q4dx4 schedule. Type of data set: organism-based. Set-up: dose 15 mg/kg, route oral. The following applies: in vivo. An outline of the steps:
as §2

Data set [24] deals with Mus musculus. The data set can be described thus: Toxicity in human CoBa cells xenografted athymic mouse assessed as survival at 2 mg/kg, po administered in q4dx4 schedule. Type of data set: organism-based. Also on record: dose 2 mg/kg, route oral. The settings on record: in vivo. Put shortly:
as §2

In data set [25] the test system is Mus musculus. In words: Toxicity in human CoBa cells xenografted athymic mouse assessed as loss of body weight at 2 mg/kg, po administered in q4dx4 schedule. Type of data set: organism-based. Set-up: dose 2 mg/kg, route oral. The settings on record: in vivo. Put shortly: as §5
The subject of data set [26] is NCI-H460. In words: Antiproliferative activity against human H460 cells after 2 hrs of drug exposure measured after 72 hrs. The class given is functional, cell-based. An outline of the steps:
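Growth inhibition with IC50 taken after 2-h drug exposure, as the concentration giving 50% reduction of cell growth versus untreated controls.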

The nature of data set [27]: Antitumor activity against human CoBa cells xenografted in athymic mouse assessed as inhibition of tumor volume at 2 mg/kg, po administered in q4dx4 schedule. The class given is functional. Put shortly:
as §1

Take `CCC1(O)CC(=O)OCc2c1cc1n(c2=O)Cc2c-1nc1ccccc1c2/C=N/OC(C)(C)C` (racemic): the values for the LCK in data set [1], in data set [3] and in data set [22] were 1.4, 1.3 and 1.6, respectively. Moreover, in data set [1] (Mus musculus, PANC-1), the inhibition in vivo (usually the change of the read-out against control, counted positive when it falls) at 14 mg/kg was determined as 99%. Also, the Activity entry in data set [2] is recorded as “Non-toxic”; in [7], 21%; in data set [10], “Non-toxic”; in [11], 18%; in data set [12], 0%; in [13] it was 16%. Also, the Activity result is on record as “Non-toxic” in data set [15]; 2% in data set [17]; “Non-toxic” in [18]; 5% in [19]; 0% in data set [21]; “Non-toxic” in [23]. The inhibition in vivo at 15 mg/kg in data set [3] (Homo sapiens, CoBa) stood at 95%. For the same molecule, the IC50 – broadly, the concentration that gives 50% inhibition – came out at 36.8 nM in data set [4], 41 nM in [8] and 560 nM in data set [20]. Moreover, the inhibition in vivo at 12 mg/kg in [5] was determined as 81%. Moreover, the inhibition in vivo at 6 mg/kg in data set [6] is 47%. Also, the MTD in data set [9] amounted to 12 mg/kg. Also, the “Ratio IC50” value in data set [14] came out at 14. In addition, the inhibition in vivo at 3 mg/kg in data set [16] is 71%.
Turning to `CCc1c2c(nc3ccc(O)cc13)-c1cc3c(c(=O)n1C2)COC(=O)[C@]3(O)CC` [7-ETHYL-10-HYDROXYCAMPTOTHECIN], the IC50 in data set [4] was found to be 220 nM; in [8], 670 nM; in [20], 11500 nM. Besides, the “Ratio IC50” value in data set [14] stood at 17.
As for `CC[C@@]1(O)C(=O)OCc2c1cc1n(c2=O)Cc2cc3ccccc3nc2-1` [CAMPTOTHECIN], the IC50 in data set [4] is 180 nM; in [8], 3160 nM; in [20] it was 8810 nM. In addition, the “Ratio IC50” value in [14] turned out to be 2.8.
Turning to `CC[C@@]1(O)C(=O)OCc2c1cc1n(c2=O)Cc2c-1nc1ccccc1c2/C=N/OC(C)(C)C` [GIMATECAN], the Activity entry in data set [24] is “Non-toxic”; in data set [25], 18%. Further, the IC50 is 20 nM in [4], 56 nM in data set [8], 15 nM in [26] and 70 nM in data set [20]. The “Ratio IC50” value in [14] turned out to be 1.2. For the same molecule, the LCK in data set [27] is 1.1. Further, the inhibition in vivo at 2 mg/kg in data set [27] (Homo sapiens, CoBa) is 90%.
For the molecule `CC[C@@]1(O)CC(=O)OCc2c1cc1n(c2=O)Cc2cc3ccccc3nc2-1` [HOMOCAMPTOTHECIN], the values for the IC50 in data set [4], in data set [8] and in [20] were 49.6 nM, 440 nM and 8550 nM, respectively. Besides, the “Ratio IC50” value in data set [14] came to 19.
On to `CC[C@@]1(O)C(=O)OCc2c1cc1n(c2=O)Cc2cc3c(CN(C)C)c(O)ccc3nc2-1` [TOPOTECAN], for which the IC50 in [8] came to 1350 nM; in data set [20] it was 46300 nM. For the same molecule, the “Ratio IC50” value in data set [14] is given as 34.
